From ChEMBL document CHEMBL1133602, “A study of the relationship between biological activity and prolyl amide isomer geometry in oxytocin using 5-tert-butylproline to augment the Cys(6)-Pro(7) amide cis-isomer population” (J Med Chem, 2000)
pEC50, pKi: −log10 of the molar value. Numbered stars: 1 amine (or outer) side, 2 acyl side, 3 side chain; on linkers, the order of the positions; unused ones are H or OH. Bridge positions count the residues as written; N and C are the ends. Square brackets hold non-standard residues; d marks the D form. Peptide text beside a SMILES is read from it. X3 = CC(C)(C)[C@H]1CC[C@@H](C(=O)[*:2])N1[*:1]; X1 = CC(C)(C)C1CC[C@@H](C(=O)[*:2])N1[*:1]; Mpa = O=C(O)CCS

How the values were obtained:
Rattus norvegicus [1] = species on record: Rattus norvegicus; assay: Effective concentration in rat in the presence of 1 mM of Magnesium; type: functional, organism-based
Summary of the method: (§1)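 Isolated uterus from estrogen-primed rats (24-48 h) in Munsick solution, either without magnesium or with 1 mM Mg2+. Antagonist added 1 min before a standard oxytocin dose. EC50 is the concentration that cuts the response to a 2x agonist dose down to that of dose x; pA2 is its negative log. Uteri from 3-5 rats.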

Oxytocin receptor = biological target: T1, Oxytocin receptor (Rattus norvegicus, UniProt P70536); assay: Binding affinity against oxytocin receptor
T1 sequence (P70536 whole entry): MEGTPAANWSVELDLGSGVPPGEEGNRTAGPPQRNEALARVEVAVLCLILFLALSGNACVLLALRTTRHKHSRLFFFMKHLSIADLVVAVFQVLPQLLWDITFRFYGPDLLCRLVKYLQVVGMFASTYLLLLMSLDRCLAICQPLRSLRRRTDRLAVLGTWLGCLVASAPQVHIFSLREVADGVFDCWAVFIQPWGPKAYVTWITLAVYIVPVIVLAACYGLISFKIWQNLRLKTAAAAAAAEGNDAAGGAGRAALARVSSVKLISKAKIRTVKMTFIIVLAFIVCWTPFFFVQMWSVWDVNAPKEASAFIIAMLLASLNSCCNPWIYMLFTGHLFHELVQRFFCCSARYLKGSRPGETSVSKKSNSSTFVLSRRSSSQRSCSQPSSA
Summary of the method: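 Crude rat uterine membrane fraction incubated with [3H]oxytocin (2 nM) plus peptide at 0.1-10000 nM, 30 min at 35 °C. Buffer was 50 mM HEPES pH 7.6 with 10 mM MnCl2 and 1 mg/mL bovine serum albumin. Bound and free separated by rapid filtration.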

Rattus norvegicus [2] = species on record: Rattus norvegicus; assay: Effective concentration in rat in the absence of Magnesium; type: functional, organism-based; summary of the method: as §1
Rattus norvegicus [3] = species on record: Rattus norvegicus; assay: In Vitro evaluation for the uterotonic activity in rat in the presence of 1 mM of Magnesium; type: functional
Summary of the method: (§2)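 Isolated uterus from rats estrogenized 24-48 h beforehand, in Munsick solution without magnesium or with 1 mM Mg2+, oxytocin as standard. Single doses given in random order with bath changed after each response and at least 5 min between doses; cumulative doubling doses given at 1-min intervals. IU/mg from threshold doses against standard, EC50 from the curves. Uteri from 3-5 rats.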

Rattus norvegicus [4] = species on record: Rattus norvegicus; assay: In Vitro evaluation for the uterotonic activity in rat in the absence of Magnesium; type: functional; summary of the method: as §2
Rattus norvegicus [5] = species on record: Rattus norvegicus; assay: Compound was evaluated for the pressor activity in rat; type: functional
Summary of the method: (§3)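 Male rats (220-260 g) under urethane, pretreated with phenoxybenzamine in two doses. Femoral vein cannulated for dosing and carotid artery for blood pressure. After about 30 min stabilization, i.v. bolus doses of standard or analogue given in random order. Standard curve spanned 2 × 10-5 - 2 × 10-4 mg/kg. Activity set against the standard, 3-4 animals per analogue.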

Rattus norvegicus [6] = species on record: Rattus norvegicus; assay: Compound was evaluated for the pressor activity; type: functional; summary of the method: as §3

| Compound | pEC50 (Rattus norvegicus [1]) | pKi (Oxytocin receptor) | pEC50 (Rattus norvegicus [2]) | Activity (Rattus norvegicus [3]) [IU mg-1] | Activity (Rattus norvegicus [4]) [IU mg-1] | Activity (Rattus norvegicus [5]) [IU/mg] | Activity (Rattus norvegicus [6]) [IU/mg] |
| --- | --- | --- | --- | --- | --- | --- | --- |
| CC[C@H](C)[C@@H]1NC(=O)[C@H](Cc2ccc(O)cc2)NC(=O)[C@@H](N)CSSC[C@@H](C(=O)N2[C@H](C(=O)N[C@@H](CC(C)C)C(=O)NCC(N)=O)CC[C@@H]2C(C)(C)C)NC(=O)[C@H](CC(N)=O)NC(=O)[C@H](CCC(N)=O)NC1=O (H-CYIQNC[X3]LG-NH2; disulfide 1-6) [listing 1 of 2 here] | 6.35 | 5.84 | 6.82 |  |  |  |  |
| CC[C@H](C)[C@@H]1NC(=O)[C@H](Cc2ccc(O)cc2)NC(=O)[C@@H](N)CSSC[C@@H](C(=O)N2[C@H](C(=O)N[C@@H](CC(C)C)C(=O)NCC(N)=O)CC[C@@H]2C(C)(C)C)NC(=O)[C@H](CC(N)=O)NC(=O)[C@H](CCC(N)=O)NC1=O (H-CYIQNC[X3]LG-NH2; disulfide 1-6) [listing 2 of 2 here] |  |  |  | 0.5 | 1.8 | 0 |  |
| CC[C@H](C)[C@@H]1NC(=O)[C@H](Cc2ccc(O)cc2)NC(=O)CCSSC[C@@H](C(=O)N2CCC[C@H]2C(=O)N[C@@H](CC(C)C)C(=O)NCC(N)=O)NC(=O)[C@H](CC(N)=O)NC(=O)[C@H](CCC(N)=O)NC1=O [DEMOXYTOCIN] |  | 8.49 |  | 760 | 837 |  | 1.5 |
| CC[C@H](C)[C@@H]1NC(=O)[C@H](Cc2ccc(O)cc2)NC(=O)CCSSC[C@@H](C(=O)N2C(C(C)(C)C)CC[C@H]2C(=O)N[C@@H](CC(C)C)C(=O)NCC(N)=O)NC(=O)[C@H](CC(N)=O)NC(=O)[C@H](CCC(N)=O)NC1=O (stereo partly specified) ([Mpa]YIQNC[X1]LG-NH2; disulfide 1-6) | 7.12 | 6.62 | 7.30 | 3 | 6.1 | 0 |  |
| CC[C@H](C)[C@@H]1NC(=O)[C@H](Cc2ccc(O)cc2)NC(=O)[C@@H](N)CSSC[C@@H](C(=O)N2CCC[C@H]2C(=O)N[C@@H](CC(C)C)C(=O)NCC(N)=O)NC(=O)[C@H](CC(N)=O)NC(=O)[C@H](CCC(N)=O)NC1=O [OXYTOCIN] | 9.30 |  | 9.22 | 450 | 450 | 5 |  |
